Experimental data: paper PMC2819033 (Journal of medicinal chemistry, 2009)
Read-outs that look alike come from different tables or passages of the source.

Legend:
[1] = mononuclear analogue; cited from earlier work
[2] = test system: A2780 (ovarian carcinoma) cells; conditions: read-out: IC50 A2780; cited from earlier work
[3] = test system: SW480 (colon carcinoma) cells; experiment: MTT assay, SW480 cells; type: cell-based, Human; conditions: read-out: IC50 SW480, 96 h exposure
Procedure, shortened: (§1)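 Cells were kept in MEM with 10% heat-inactivated FBS, 1 mM pyruvate, 4 mM L-glutamine and 1% NEAA at 37 °C, 5% CO2. Seeding by trypsinization was SW480 2.5 × 103 and A2780 5.0 × 10^3 cells/well, with 24 h preincubation and 96 h exposure to serial dilutions. MTT was added for 4 h, formazan dissolved in DMSO, and read at 550 nm (reference 690 nm). IC50 was interpolated from T/C curves using ≥3 experiments, ≥6 replicates each.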

[4] = test system: guanosine 5′-monophosphate (GMP); experiment: Nucleotide binding by 1H and 31P NMR, GMP; conditions: ratio complex/nucleotide
[5] = test system: adenosine 5′-monophosphate (AMP); experiment: Nucleotide binding by 1H and 31P NMR, AMP; conditions: ratio complex/nucleotide
[6] = test system: thymidine 5′-monophosphate (TMP); experiment: Nucleotide binding by 1H and 31P NMR, TMP
[7] = n-octanol/water partition coefficient, shake flask method; type: physicochemical; conditions: values of the aqua complexes
Procedure, shortened: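 Partition was measured by the shake-flask method. For the octanol phase, UV/vis was read at each complex's absorption maximum against n-octanol standards from 1 to 100 μM. For the aqueous phase, ruthenium was measured by ICP-MS (101Ru and 102Ru) with external calibration from 1 to 30 ppb. These samples were prepared in 5% HNO3 with 1 ppb 185Re as internal standard.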

[8] = test system: A2780 (ovarian carcinoma) cells; experiment: MTT assay, A2780 cells; type: cell-based, Human; conditions: read-out: IC50 A2780, 96 h exposure
Procedure, shortened: as §1

[9] = test system: cytidine 5′-monophosphate (CMP); experiment: Nucleotide binding by 1H and 31P NMR, CMP
[10] = test system: uridine 5′-monophosphate (UMP); experiment: Nucleotide binding by 1H and 31P NMR, UMP
[11] = test system: 5637-oxo oxoplatin-resistant cells; experiment: Crystal violet assay, 5637-oxo; type: cell-based, Human; conditions: for Resistance factor 5637-oxo: 5637-oxo versus 5637; for IC50: read-out: IC50 5637-oxo, crystal violet, 96 h, oxoplatin-resistant line
Procedure, shortened: (§2)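 Resistant sublines were derived in-house by weekly exposure to rising oxoplatin concentrations over several months. Cells grew as adherent cultures in RPMI with 10% heat-inactivated FBS and penicillin/streptomycin at 37 °C, 5% CO2. After seeding at 1.0 × 10^3 cells/well and 24 h preincubation, cells had 96 h exposure to 20 mM DMF stocks diluted 1000-fold in medium. Crystal violet was redissolved in 70% ethanol and read at 570 nm.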

[12] = test system: DAN-G (pancreatic cancer) cells; conditions: read-out: IC50 DAN-G; crystal violet; cited from earlier work
[13] = test system: A-427 (lung cancer) cells; conditions: read-out: IC50 A-427; crystal violet; cited from earlier work
[14] = test system: LCLC-103H (lung cancer) cells; conditions: read-out: IC50 LCLC-103H; crystal violet; cited from earlier work
[15] = test system: 5637 (bladder cancer) cells; experiment: Crystal violet assay, 5637; type: cell-based, Human; conditions: read-out: IC50 5637, 96 h
Procedure, shortened: (§3)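 Crystal violet assay after 24 h preincubation. Adherent cells grown in RPMI with 10% heat-inactivated FBS and penicillin/streptomycin at 37 °C, 5% CO2; MCF-7 medium also had 1 mM sodium pyruvate and 1% nonessential amino acids. Seeding was 1.0 × 10^3 cells/well, or 250 cells/well for LCLC-103H. 20 mM DMF stocks were diluted 1000-fold in medium with 10% FCS for 96 h exposure. Bound dye was redissolved in 70% ethanol and read at 570 nm.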

[16] = test system: RT-4 (bladder cancer) cells; conditions: read-out: IC50 RT-4; crystal violet; cited from earlier work
[17] = test system: SISO-oxo oxoplatin-resistant cells; experiment: Crystal violet assay, SISO-oxo; type: cell-based, Human; conditions: for Resistance factor SISO-oxo: SISO-oxo versus SISO; for IC50: read-out: IC50 SISO-oxo, crystal violet, 96 h, oxoplatin-resistant line
Procedure, shortened: as §2

[18] = test system: SISO (cervical cancer) cells; experiment: Crystal violet assay, SISO; type: cell-based, Human; conditions: read-out: IC50 SISO, 96 h
Procedure, shortened: as §3

[19] = test system: KYSE70 (esophagus cancer) cells; experiment: Crystal violet assay, KYSE70; type: cell-based, Human; conditions: read-out: IC50 KYSE70, 96 h
Procedure, shortened: as §3

[20] = test system: KYSE70-oxo oxoplatin-resistant cells; experiment: Crystal violet assay, KYSE70-oxo; type: cell-based, Human; conditions: for Resistance factor KYSE70-oxo: KYSE70-oxo versus KYSE70; for IC50: read-out: IC50 KYSE70-oxo, crystal violet, 96 h, oxoplatin-resistant line
Procedure, shortened: as §2

[21] = test system: LCLC-103H (lung cancer) cells; experiment: Crystal violet assay, LCLC-103H; type: cell-based, Human; conditions: read-out: IC50 LCLC-103H, 96 h
Procedure, shortened: as §3

[22] = test system: MCF-7 (breast cancer) cells; experiment: Crystal violet assay, MCF-7; type: cell-based, Human; conditions: read-out: IC50 MCF-7, 96 h
Procedure, shortened: as §3

[23] = test system: RT-4 (bladder cancer) cells; experiment: Crystal violet assay, RT-4; type: cell-based, Human; conditions: read-out: IC50 RT-4, 96 h
Procedure, shortened: as §3

[24] = test system: DAN-G (pancreatic cancer) cells; experiment: Crystal violet assay, DAN-G; type: cell-based, Human; conditions: read-out: IC50 DAN-G, 96 h
Procedure, shortened: as §3

[25] = test system: A-427 (lung cancer) cells; experiment: Crystal violet assay, A-427; type: cell-based, Human; conditions: read-out: IC50 A-427, 96 h
Procedure, shortened: as §3

IC50 [3] [µM] | log Poct/water ICP-MS [7] | log Poct/water UV/vis [7] | IC50 [8] [µM] | Structure (SMILES) | Resistance factor 5637-oxo [11] | IC50 [11] [µM] | IC50 [15] [nM] | Resistance factor SISO-oxo [17] | IC50 [17] [nM] | IC50 [18] [nM] | IC50 [19] [nM] | Resistance factor KYSE70-oxo [20] | IC50 [20] [µM] | other results
> 100 |  |  |  | Cc1ccc(C(C)C)cc1.Cc1occc(=O)c1[O-].[Cl-].[Ru+2] [[RuCl(cym)(mal)] 8, chlorido(maltolato-κO^2)(η^6-p-cymene)ruthenium(II)] |  |  |  |  |  |  |  |  |  | pKa values [1]: 9.23; IC50 [2]: > 100 µM
76 ± 4 | −1.42 | −1.42 | 84 ± 3 | Cc1c([O-])c(=O)ccn1CCn1ccc(=O)c([O-])c1C.Cc1ccc(C(C)C)cc1.Cc1ccc(C(C)C)cc1.[Cl-].[Cl-].[Ru+2].[Ru+2] [1c, 1,2-Bis{chlorido[3-(oxo-κO)-2-methyl-4(1H)-pyridinonato-κO4](η ^6-p-cymene)ruthenium(II)}ethane] |  |  |  |  |  |  |  |  |  | 

Further lines, the compound ahead of its results:

Structure (SMILES) | IC50 [3] [µM] | log Poct/water ICP-MS [7] | log Poct/water UV/vis [7] | IC50 [8] [µM] | Resistance factor 5637-oxo [11] | IC50 [11] [µM] | IC50 [15] [nM] | Resistance factor SISO-oxo [17] | IC50 [17] [nM] | IC50 [18] [nM] | IC50 [19] [nM] | Resistance factor KYSE70-oxo [20] | IC50 [20] [µM] | other results
Cc1c([O-])c(=O)ccn1CCCCCCCCn1ccc(=O)c([O-])c1C.Cc1ccc(C(C)C)cc1.Cc1ccc(C(C)C)cc1.[Cl-].[Cl-].[Ru+2].[Ru+2] [5c, 1,8-Bis{chlorido[3-(oxo-κO)-2-methyl-4(1H)-pyridinonato-κO4](η ^6-p-cymene)ruthenium}octane] | 2.5 ± 0.2 | −1.28 | −1.23 | 5.7 ± 0.5 |  |  |  |  |  |  |  |  |  | formation of GMP adducts [4]: proceeded rapidly and quantitatively up to a ratio of 2:1; formation of AMP adducts [5]: proceeded rapidly and quantitatively up to a ratio of 2:1; reaction with TMP [6]: no reaction was observed; reaction with CMP [9]: no reaction was observed; reaction with UMP [10]: no reaction was observed
N.N.[Cl][Pt][Cl] [cisplatin] |  |  |  |  | 2.9 | 1.1 ± 0.4 | 370 ± 10 | 2.1 | 580 ± 80 | 280 ± 40 | 720 ± 110 | 2.4 | 1.7 ± 0.4 | IC50 [12]: 730 ± 340 nM; IC50 [13]: 1960 ± 540 nM; IC50 [14]: 900 ± 190 nM; IC50 [16]: 1610 ± 160 nM
N.N.[Cl-].[Cl-].[OH-].[OH-].[Pt+4] [oxoplatin] |  |  |  |  | 3.4 | 10.6 ± 1.3 | 3100 ± 1500 | 3.1 | 5200 ± 900 | 1700 ± 400 | 4200 ± 2800 | 2.1 | 8.8 ± 5.2 | IC50 [21]: 17.2 ± 5.1 µM; IC50 [22]: 5.5 ± 1.1 µM; IC50 [23]: 26 ± 8 µM; IC50 [24]: 11.8 ± 3.2 µM; IC50 [25]: 13 ± 2.7 µM
CCCn1ccc(=O)c([O-])c1C.Cc1ccc(C(C)C)cc1.[Cl-].[Ru+2] [compound 7, chlorido[2-methyl-3-(oxo-κO)-1-propyl-4(1H)-pyridinonato-κO4](η^6-p-cymene)ruthenium(II)] | 42 ± 1 |  |  | 88 ± 12 |  |  |  |  |  |  |  |  |  | 
